Assay outcomes as filed in PubChem BioAssay.
An excerpt weighted towards active compounds, which were near 1.6% of everything screened.
PKA-R2B activ: activators of human PKA-R2B complex; P22694+P31323; PKA-R2B holoenzyme dissociation, Cy5-IP20 fluorescence polarization; R2B truncated from residue 108, S112A mutant; 0% DMSO only, 100% 113 µM cGMP; activation, % at 11.4 µM; 340,000 compounds, 0.079% hits;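 active means activation above a cutoff set at the mean over all compounds plus 3 SD, cut at about 18% in these data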;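 further: higher means more holoenzyme dissociation and a rise in polarization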
Target sequence (P31323 whole entry, looked up, other chains not shown, the tested form may be a part): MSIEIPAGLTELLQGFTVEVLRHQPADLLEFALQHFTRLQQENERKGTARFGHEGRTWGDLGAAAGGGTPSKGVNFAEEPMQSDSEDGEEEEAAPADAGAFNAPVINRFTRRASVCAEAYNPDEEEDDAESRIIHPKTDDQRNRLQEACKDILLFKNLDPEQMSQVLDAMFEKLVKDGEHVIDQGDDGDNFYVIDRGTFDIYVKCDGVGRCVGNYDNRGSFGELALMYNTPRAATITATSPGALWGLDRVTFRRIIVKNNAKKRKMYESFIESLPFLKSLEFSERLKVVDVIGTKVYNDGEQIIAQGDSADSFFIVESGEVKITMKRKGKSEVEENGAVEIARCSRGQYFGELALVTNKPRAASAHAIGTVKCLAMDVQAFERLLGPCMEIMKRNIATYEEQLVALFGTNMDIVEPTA
PG9 binder: small molecules binding HIV-1 gp120 antibody PG9 | inhibition, % at 6.7 µM | 360,000 compounds, 0.43% hits | TR-FRET gp120-PG9 antibody binding | AID 624416; in the data active means inhibition above about 8.5%
PKA-R1A activ: activators of PKA-R1A complex; 340,000 compounds, 0.083% hits; activation, % at 11.4 µM; P00514+P68181; AID 504707; PKA-R1A dissociation, Cy5-IP20 fluorescence polarization; scaled: DMSO 0%, 113 µM cGMP 100%;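 active means percent activation above the mean of all tested compounds plus 3 SD, cut at about 19% in these data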;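 further: higher means more PKAc released from R1A so a rise in polarization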
NR2E3 ag-1: agonists of human NR2E3 nuclear receptor; Q9Y5X4; CHO-S Gal4-NCOR/VP16-NR2E3 two-hybrid, luciferase; inhibition of corepressor binding, % at 3.98 µM; 360,000 compounds, 0.35% hits;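 active means inhibition above the mean of all tested compounds plus 3 SD, cut at about 70% in these data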;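 further: higher means lower luciferase signal from less NR2E3 corepressor binding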
NR2E3 ag-2: NR2E3 (human) agonism | Q9Y5X4 | GST-NR2E3/biotin-RetCOR TR-FRET, 1536-well | inhibition of corepressor binding, % at 4.78 µM | 320,000 compounds, 0.12% hits | AID 2300;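 active means percent inhibition above the cutoff of mean plus 3 SD of all tested compounds, set per screening campaign, cut at about 20% in these data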
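Material: NR2E3–RetCOR corepressor complex | Quantity: 1.35 nM GST-tagged NR2E3 final | Schedule: 5 h at 4 °C | Replication: Singlicate compound wells | Reagent: RetCOR corepressor, biotinylated, 7 nM | Controls: Biotin wells as high control, 0.6% DMSO wells as low control | Signal: TR-FRET, Eu(K)-anti-GST donor, streptavidin-D2 acceptor, ex 340, em 617/671 nm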
NR1D1 modulator: modulators of human Rev-erb alpha DNA binding; P20393; Rev-erbα–FITC-DNA binding, fluorescence polarization, 90 min; activity, % at 10 µM; 370,000 compounds, 0.79% hits; AID 1259318;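 active means activity above about 14%, limit read from the data; passing the limit was not always enough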
NR2E3 ag conf: NR2E3 agonism confirmed in two-hybrid assay | shares compounds with NR2E3 ag-1 | AID 624378 | CHO-S mammalian two-hybrid NR2E3-NCOR, luciferase luminescence | inhibition, % at 3.98 µM | 2,300 compounds, 51% hits;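 active means average inhibition above a cutoff equal to the mean inhibition of all tested compounds plus one SD, cut at about 70% in these data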
GAL4-VP16 luc: reduces GAL4-VP16 reporter signal in NR2E3 counterscreen; shares compounds with NR2E3 ag-1; 2,300 compounds, 29% hits; CHO-S GAL4-VP16 luciferase reporter, luminescence; inhibition, % at 3.98 µM;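 active means mean inhibition above a cutoff equal to the average over all tested compounds plus one standard deviation, cut at about 70% in these data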;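 further: luciferase from a UAS reporter driven by GAL4-VP16 transactivation; higher means less reporter light so more repression of VP16 activity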
A number is an active result; . = inactive; / = no result given.

SMILES | PKA-R2B activ | PG9 binder | PKA-R1A activ | NR2E3 ag-1 | NR2E3 ag-2 | NR1D1 modulator | NR2E3 ag conf | GAL4-VP16 luc
Oc1ccccc1CNc1ccc2c(c1)OCCO2 | . | . | . | . | . | . | / | /
O=C(c1ccccc1)n1ccc2ccc(-c3ccc4ccn(Cc5ccccc5)c4c3)cc21 | / | / | / | / | / | . | / | /
O=C(Nc1ccc(Cl)cc1)C1CCCN1S(=O)(=O)c1cccc2cccnc12 (configuration not stated) | / | / | / | / | / | . | / | /
O=c1[nH]c2ccc(S(=O)(=O)N3CCN(c4ccccc4F)CC3)cc2s1 | . | . | . | . | . | . | . | .
Cc1nc(-c2ccccn2)nc(N(C)c2ccccc2)c1Cl | . | . | . | 105.4 | . | . | . | .
COC(=O)[C@]12C[C@H](CC(=O)NCc3ccc(C)o3)C(=O)N(Cc3cccc4ccccc34)C1=C[C@H](C(C)(C)C)O[C@@H]2C | / | / | / | / | / | . | / | /
N#CC1=C2SCN(Cc3ccccc3)CN2C(=O)CC1c1ccc2c(c1)OCO2 (configuration not stated) | . | . | . | . | . | . | / | /
CC[C@H](C)C(=O)O[C@H]1C[C@@H](C)C=C2C=C[C@H](C)[C@H](CC[C@@H]3C[C@@H](O)CC(=O)O3)[C@H]21 | . | . | . | . | . | . | . | .
S=c1[nH]cnc2scc(-c3ccc(Cl)cc3)c12 | / | . | / | . | . | . | . | .
O=S(=O)(c1cc(F)ccc1F)N1CCN(c2ncnc3ccccc23)CC1 | . | . | . | 88 | / | . | 92 | 74
O=C[C@H](O)[C@@H](O)[C@H](O)[C@H](O)CO | / | / | / | / | / | . | / | /
Cc1c(NC(=O)NC(=O)c2ccc(F)cc2)c(=O)n(-c2ccccc2)n1C | . | . | . | . | . | . | / | /
O=C(NCC(c1ccco1)N1CCCC1)c1ccc(Cl)c(S(=O)(=O)N2CCc3ccccc32)c1 (configuration not stated) | . | . | . | . | . | . | . | .
CCc1ccccc1CNC(=O)C1CCC(CNS(=O)(=O)c2cccc3cccnc23)CC1 (configuration not stated) | / | / | / | / | / | . | / | /
OC(c1ccc(F)cc1)c1nc(-c2ccncc2)cs1 (configuration not stated) | / | . | / | 79 | / | . | 83 | 71
Cc1ccc(OCCCC(=O)Nc2nc3ccccc3[nH]2)cc1 | . | . | . | . | . | . | / | /
CN1c2ccccc2C(O)=C(C(=S)Nc2ccc(F)c(Cl)c2)S1(=O)=O | . | . | . | . | . | . | 88 | .
Cc1nc(N/N=C/c2cccc(F)c2)cc(N2CCOCC2)n1 | . | . | . | . | . | . | . | .
COc1ccc(-n2c(SCC(=O)Nc3ccccc3-c3ccccc3)nnc2-c2ccccn2)cc1 | / | / | / | / | / | . | / | /
Cc1cc(N2CCN(C/C=C/c3ccccc3)CC2)n2ncnc2n1 | . | . | . | . | . | . | . | .
CCCCCCCCN1C(=O)[C@@H](CC(=O)N2CCN(C(=O)C3CC3)CC2)C[C@@]2(C(=O)OC)C1=C[C@H](C(C)(C)C)O[C@@H]2C | / | . | / | / | / | . | / | /
O=C1OC[C@H](Cc2ccc3c(c2)OCO3)/C1=C\c1ccc2c(c1)OCO2 | . | / | . | . | . | / | . | .
COCCCNC(=O)[C@@H](Cc1ccccc1)NC(=O)[C@H]1O[C@@H](n2ccc(=O)[nH]c2=O)[C@H](O)[C@@H]1O | / | . | / | / | / | . | / | /
CN(C(=O)OC(C)(C)C)c1ccc(-c2nc3ccccc3s2)cc1 | . | . | . | 89.1 | . | . | 85.5 | 77.5
Cc1cccc(C(=O)OCC(=O)c2c(N)n(CC(C)C)c(=O)n(C)c2=O)c1[N+](=O)[O-] | . | . | . | . | . | . | . | .
SMILES | PKA-R2B activ | PG9 binder | PKA-R1A activ | NR2E3 ag-1 | NR2E3 ag-2 | NR1D1 modulator | NR2E3 ag conf | GAL4-VP16 luc
COC(=O)[C@]12C[C@H](CC(=O)NCCc3ccccc3OC)C(=O)N(Cc3ccc(Cl)cc3Cl)C1=C[C@H](C(C)C)O[C@@H]2C1CC1 | / | / | / | / | / | . | / | /
COc1ccc(S[C@]2(C(=O)NCC(C)C)CC(=O)N[C@@H]2c2ccc(OC)cc2)cc1 | / | / | / | / | / | . | / | /
Cn1ncc(Cl)c1C(=O)N1CCN(c2ccc(Cl)c(Cl)c2)CC1 | . | . | . | 102.6 | . | . | 94.7 | 86.4
COc1ccccc1-[n+]1c(C)cc(/C=C2\Sc3ccccc3N2C)cc1C | . | . | . | 92 | . | . | 97 | 83
O=C(O)CN1C(c2ccccc2O)Nc2ccc(Br)cc2C1c1ccccc1 (configuration not stated) | / | . | / | . | / | . | / | /
Cc1cc(CNC(=O)c2cccc([N+](=O)[O-])c2C)c2ccccc2n1 | . | . | . | . | . | . | 72 | .
O=[N+]([O-])c1ccc(N/N=C/c2sc(N3CCOCC3)nc2-c2ccccc2)c(S(=O)(=O)Nc2ccc(Cl)cc2)c1 | . | . | . | . | / | . | / | /
C=C(C)[C@@H]1CC=C(C)CC1 | / | / | / | / | / | . | / | /
COc1cccc(C2C(C(=O)c3cccs3)=C(O)C(=O)N2c2cc(C)on2)c1 (configuration not stated) | . | . | . | . | . | . | / | /
COc1ccc(/C=C/S(=O)(=O)NCc2ccc(F)cc2)c(CNC(=O)OC(C)(C)C)c1 | / | / | / | / | / | . | / | /
CC(NC(=O)Nc1nnc(C(F)(F)F)s1)(C(F)(F)F)C(F)(F)F | . | . | . | 106 | . | . | 100 | 94
O=S(=O)(c1ccc(Cl)cc1)N1CCN(c2ncnc3sccc23)CC1 | . | . | . | 95 | / | . | 94 | 72
CCOC(=O)C1(Cc2ccccc2)CCN(Cc2ccc(C(F)(F)F)cc2)CC1 | / | / | / | / | / | . | / | /
Cn1c(=O)n(C)c2cc(NS(=O)(=O)c3ccc4c(c3)CCCC4)ccc21 | . | . | . | . | . | . | 85 | .
CC1(C(=O)Nc2ccc3c(c2)OCO3)CCN1C(=O)Cc1ccc(-c2ccccc2)cc1 (configuration not stated) | / | . | / | 93.5 | / | . | 96.5 | 83.9
CCc1ccc(CNC(=O)CCCn2c(=O)c3cccn3c3cccnc32)cc1 | . | . | . | . | . | . | / | /
COC(=O)[C@]12C[C@H](CC(=O)N3CCCCC3)C(=O)N(CCc3ccc(OC)c(OC)c3)C1=C[C@H](COCc1ccccc1)O[C@@H]2C | / | / | / | / | / | . | / | /
COc1ccc(CCNC(=O)Cn2nc(C)c3c(C)n(-c4ccccc4)nc3c2=O)c(OC)c1 | . | . | . | . | . | . | / | /
CCS(=O)(=O)N1CCCC(C(=O)c2ccc(OC)cc2C)C1 (configuration not stated) | . | . | . | . | . | . | / | /
O=C(Nc1cccc(NC(=O)c2c(F)cccc2F)n1)c1c(F)cccc1F | . | . | . | . | . | . | 79.4 | .
CC(=O)Nc1ccc(Nc2cc(C)nc3c(-c4ccccc4)cnn23)cc1 | . | . | . | . | . | . | . | .
Cc1cc(OCc2cc(C(=O)N3CCN(C)C(=O)[C@@H]3C)no2)cc(C)c1Cl | . | . | . | . | . | . | . | .
O=S1(=O)c2ccc(N3CCN(Cc4ccccc4F)CC3)cc2Oc2ccccc2CN1Cc1cn(Cc2ccc(C(F)(F)F)cc2)nn1 | / | / | / | / | / | . | / | /
CN(C)C(=S)N=c1ssc(=S)n1Cc1cccnc1 | . | . | . | 86 | / | . | . | .
